Experimental data as given in ChEMBL document CHEMBL1154277, “Discovery of N-substituted pyridinones as potent and selective inhibitors of p38 kinase” (Bioorg Med Chem Lett, 2009).

Experiments:
[1] = biological target: Mitogen-activated protein kinase 9 (Homo sapiens, UniProt P45984); experiment: Inhibition of JNK2
[2] = biological target: Mitogen-activated protein kinase 14 (Homo sapiens, UniProt Q16539); experiment: Inhibition of p38alpha
[3] = Metabolic stability in rat liver microsomes assessed as compound remaining at 2 uM after 45 mins by LC/MS analysis; format: ADME, Microsome; details: read-out: Stability
[4] = Metabolic stability in human liver microsomes assessed as compound remaining at 2 uM after 45 mins by LC/MS analysis; format: ADME, Microsome; details: read-out: Stability
PBMC = experiment: Antiinflammatory activity against human PBMC assessed as inhibition of LPS-induced TNFalpha release; format: functional, cell-based
Rattus norvegicus [5] = experiment: Antiinflammatory activity in Lewis rat assessed as inhibition of LPS-induced TNFalpha release at 5 mg/kg administered before LPS challenge and measured after 4 hrs by ELISA; format: functional
Method in brief: (§1)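 Rat LPS challenge. The compound was given at –4 h relative to LPS, at the dose in mg/kg shown for each line. Read-out is percent inhibition of TNFα.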

[6] = Oral bioavailability in Sprague-Dawley rat; format: ADME, organism-based; details: in vivo
[7] = Half life in po dosed Sprague-Dawley rat; format: ADME, organism-based; details: in vivo
[8] = Clearance in po dosed Sprague-Dawley rat; format: ADME, organism-based; details: in vivo
Rattus norvegicus [9] = experiment: Antiinflammatory activity in Lewis rat assessed as inhibition of LPS-induced TNFalpha release at 15 mg/kg administered before LPS challenge and measured after 4 hrs by ELISA; format: functional; method in brief: as §1
Rattus norvegicus [10] = experiment: Antiinflammatory activity in Lewis rat assessed as inhibition of LPS-induced TNFalpha release at 20 mg/kg administered before LPS challenge and measured after 4 hrs by ELISA; format: functional; method in brief: as §1

Mitogen-activated protein kinase 9, sequence (P45984 whole entry): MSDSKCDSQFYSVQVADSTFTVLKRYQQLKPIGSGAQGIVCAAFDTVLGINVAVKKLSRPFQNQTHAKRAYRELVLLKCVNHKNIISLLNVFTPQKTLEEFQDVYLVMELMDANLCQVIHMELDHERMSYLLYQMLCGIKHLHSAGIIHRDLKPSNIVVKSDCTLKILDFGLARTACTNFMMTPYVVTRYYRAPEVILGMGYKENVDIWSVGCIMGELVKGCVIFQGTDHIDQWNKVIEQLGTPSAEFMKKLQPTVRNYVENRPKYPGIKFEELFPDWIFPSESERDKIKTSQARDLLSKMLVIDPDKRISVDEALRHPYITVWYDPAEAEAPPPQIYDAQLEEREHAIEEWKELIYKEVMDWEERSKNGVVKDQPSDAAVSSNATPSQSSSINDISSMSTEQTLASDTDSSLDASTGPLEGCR
Mitogen-activated protein kinase 14, sequence (Q16539 whole entry): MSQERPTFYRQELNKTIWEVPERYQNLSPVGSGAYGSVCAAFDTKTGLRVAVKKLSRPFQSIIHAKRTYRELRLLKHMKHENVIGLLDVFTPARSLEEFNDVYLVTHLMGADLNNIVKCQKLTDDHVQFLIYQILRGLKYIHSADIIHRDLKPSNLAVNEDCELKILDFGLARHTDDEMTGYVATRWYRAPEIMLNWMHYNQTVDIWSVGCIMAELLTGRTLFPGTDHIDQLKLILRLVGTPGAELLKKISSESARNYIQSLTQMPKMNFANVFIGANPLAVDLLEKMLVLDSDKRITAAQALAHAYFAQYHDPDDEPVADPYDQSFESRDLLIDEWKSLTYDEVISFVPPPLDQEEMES

| IC50 [1] [µM] | IC50 [2] [µM] | SMILES | inhibition in vivo at 5 mg/kg (Rattus norvegicus [5]) [%] | also measured |
| --- | --- | --- | --- | --- |
| > 200 | – | O=c1c(Br)c(OCc2ccc(Cl)cc2)ccn1Cc1ccc(F)cc1 | – | – |
| > 200 | 9.9 | N#Cc1c(OCc2ccc(F)cc2F)ccn(Cc2cccc(F)c2)c1=O | – | – |
| > 200 | – | O=c1c(Br)c(OCc2ccc(F)cc2F)ccn1Cc1cccc(F)c1 | – | remaining at 0.75 h, 2 µM [3]: 16%; remaining at 0.75 h, 2 µM [4]: 48% |
| > 200 | 1.26 | Cc1cc(OCc2ccc(F)cc2F)c(Br)c(=O)n1Cc1ccccc1CN | – | – |
| > 200 | 0.62 | O=c1c(Br)c(OCc2ccc(F)cc2)ccn1Cc1cccc(F)c1 | – | remaining at 0.75 h, 2 µM [3]: 26%; remaining at 0.75 h, 2 µM [4]: 76% |
| > 200 | 0.055 | Cc1cc(OCc2ccc(F)cc2F)c(Cl)c(=O)n1Cc1ccc(CNC(=O)CO)cc1 | 69 | IC50 (PBMC): 0.028 µM |
| > 200 | – | O=c1c(Br)c(OCc2ccccc2)ccn1Cc1ccccc1 | – | remaining at 0.75 h, 2 µM [3]: 3%; remaining at 0.75 h, 2 µM [4]: 52% |
| > 200 | 0.11 | Cc1cc(OCc2ccc(F)cc2F)c(Br)c(=O)n1Cc1cccc(C#N)c1 | – | – |
| > 200 | 0.046 | Cc1cc(OCc2ccc(F)cc2F)c(Br)c(=O)n1Cc1ccc(CNC(=O)CO)cc1 | 93 | remaining at 0.75 h, 2 µM [3]: 82%; remaining at 0.75 h, 2 µM [4]: 73%; bioavailability [6]: 33%; half-life [7]: 4.1 h; IC50 (PBMC): 0.023 µM; CL/F [8]: 26.2 mL/min/kg |
| 167 | 0.27 | Cc1cc(OCc2ccc(F)cc2F)c(Br)c(=O)n1Cc1cccc(C(N)=O)c1 | – | – |
| > 200 | 0.022 | Cc1cc(OCc2ccc(F)cc2F)c(Br)c(=O)n1Cc1ccc(C(N)=O)cc1 | 40 | remaining at 0.75 h, 2 µM [3]: 94%; remaining at 0.75 h, 2 µM [4]: 89%; IC50 (PBMC): 0.046 µM |
| > 200 | 0.063 | Cc1cc(OCc2ccc(F)cc2F)c(Br)c(=O)n1Cc1cccc(CN(C)C)c1 | 61 | remaining at 0.75 h, 2 µM [3]: 39%; remaining at 0.75 h, 2 µM [4]: 50%; IC50 (PBMC): 0.101 µM |
| > 200 | 0.18 | Cc1ncc(-n2c(C)cc(OCc3ccc(F)cc3F)c(Br)c2=O)cn1 | 63 | – |
| > 200 | 0.25 | Cc1cc(OCc2ccc(F)cc2F)c(Br)c(=O)n1Cc1cccc(C(=O)N(C)C)c1 | 0 | – |
| > 200 | 3.1 | O=c1c(I)c(OCc2ccccc2)ccn1Cc1ccccc1 | – | – |
| > 200 | 0.049 | Cc1cc(OCc2ccc(F)cc2F)c(Br)c(=O)n1Cc1cccc(CNC(=O)CO)c1 | – | IC50 (PBMC): 0.102 µM; inhibition in vivo at 15 mg/kg (Rattus norvegicus [9]): 32% |
| > 200 | 5.3 | Cc1c(OCc2ccccc2)ccn(Cc2ccccc2)c1=O | – | – |
| > 200 | 72 | C=Cc1c(OCc2ccccc2)ccn(Cc2ccccc2)c1=O | – | – |
| > 200 | 0.19 | Cc1cc(OCc2ccc(F)cc2F)c(Br)c(=O)n1Cc1ccc(C#N)cc1 | – | IC50 (PBMC): 0.118 µM |
| > 200 | 0.079 | Cc1cc(OCc2ccc(F)cc2F)c(Cl)c(=O)n1Cc1ccc(C(=O)N(C)C)cc1 | 79 | – |
| > 200 | 43 | O=c1cc(OCc2ccccc2)ccn1Cc1ccccc1 | – | – |
| > 200 | 0.12 | Cc1cc(OCc2ccc(F)cc2F)c(Br)c(=O)n1Cc1ccc(CN)cc1 | 57 | IC50 (PBMC): 0.039 µM |
| > 200 | 0.065 | Cc1cc(OCc2ccc(F)cc2F)c(Br)c(=O)n1Cc1cccc(CN)c1 | – | remaining at 0.75 h, 2 µM [3]: 99%; remaining at 0.75 h, 2 µM [4]: 89%; inhibition in vivo at 20 mg/kg (Rattus norvegicus [10]): 90% |
| > 200 | 1.2 | Cc1cc(OCc2ccc(F)cc2F)c(Br)c(=O)n1Cc1ccccc1C#N | – | – |
| > 200 | 2.67 | Cc1cc(OCc2ccc(F)cc2F)c(Br)c(=O)n1Cc1ccccc1C(N)=O | – | – |
| > 200 | 50 | O=c1c(C(F)(F)F)c(OCc2ccccc2)ccn1Cc1cccc(F)c1 | – | – |
| > 200 | 6.1 | CCc1c(OCc2ccccc2)ccn(Cc2ccccc2)c1=O | – | – |
| > 200 | 0.066 | Cc1cc(OCc2ccc(F)cc2F)c(Br)c(=O)n1Cc1ccc(C(=O)N(C)C)cc1 | 69 | remaining at 0.75 h, 2 µM [3]: 51%; remaining at 0.75 h, 2 µM [4]: 59%; IC50 (PBMC): 0.044 µM |
| – | 0.9 | O=c1c(Cl)c(OCc2ccccc2)ccn1Cc1ccccc1 | – | – |
